Data as given in ChEMBL document CHEMBL4342470, “Detection of Active Granzyme A in NK92 Cells with Fluorescent Activity-Based Probe” (J Med Chem, 2020).
One block for each compound: values may come before it. Activity calls are given as the source filed them. No cut-off for these calls is given here. Non-standard residues stand in square brackets, D forms with d. Residues, ends and D or L forms follow the SMILES beside them. ξ: configuration not given here. *: point of attachment. Phe(4-guanidino) = N=C(N)Nc1ccc(C[C@H](N)C(=O)O)cc1; Oic(3aξ,7aξ) = O=C(O)[C@@H]1CC2CCCCC2N1; Phe(4-F) = N[C@@H](Cc1ccc(F)cc1)C(=O)O; ACC = NC(=O)Cc1cc(=O)oc2cc(N*)ccc12; Met(O) = CS(=O)CC[C@H](N)C(=O)O; Tic = O=C(O)[C@@H]1Cc2ccccc2CN1; X1 = Clc1cccc(Cl)c1C*

Key:
[1] = target: T1, Granzyme A (Homo sapiens) (UniProt P12544); assay: Substrate activity at Granzyme A (unknown origin) expressed in Pichia pastoris incubated for 30 mins by fluorescence based assay
T1 sequence (whole entry): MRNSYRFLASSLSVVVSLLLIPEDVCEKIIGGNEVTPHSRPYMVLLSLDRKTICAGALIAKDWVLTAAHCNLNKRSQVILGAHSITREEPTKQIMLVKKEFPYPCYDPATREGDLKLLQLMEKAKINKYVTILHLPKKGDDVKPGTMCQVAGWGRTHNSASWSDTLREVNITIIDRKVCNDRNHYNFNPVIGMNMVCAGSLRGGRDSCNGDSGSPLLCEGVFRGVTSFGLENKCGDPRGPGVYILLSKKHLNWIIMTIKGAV

[2] = target: T2, Granzyme K (Homo sapiens) (UniProt P49863); assay: Inhibition of Granzyme K (unknown origin) expressed in Pichia pastoris using GrKref substrate by spectrofluorometry relative to control; conditions: concentration not given here
T2 sequence (whole entry): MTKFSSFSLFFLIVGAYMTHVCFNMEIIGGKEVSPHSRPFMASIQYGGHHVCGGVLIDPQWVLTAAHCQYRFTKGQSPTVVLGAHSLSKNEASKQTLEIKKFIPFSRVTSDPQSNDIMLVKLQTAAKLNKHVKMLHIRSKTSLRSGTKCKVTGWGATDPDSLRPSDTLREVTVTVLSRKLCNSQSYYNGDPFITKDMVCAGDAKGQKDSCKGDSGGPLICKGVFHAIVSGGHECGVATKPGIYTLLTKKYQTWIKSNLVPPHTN
Outline: (§1)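 Each enzyme preincubated 30 min at 37 °C with 10 μM compound, then its matched ACC substrate added (SK15 for GrA, GrKref, GrBref, Ac-KVPL-ACC for GrM, and the PR3 and hNE substrates). Enzyme levels: GrK 488 nM, GrB 18 nM, GrM 74 nM, hNE 3.3 nM, PR3 3.4 nM. Reference substrates at 200 μM. Fluorescence read at 355/460 nm; residual activity relative to an untreated enzyme control.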

[3] = target: T1, Granzyme A (Homo sapiens); assay: Binding affinity to Granzyme A in human NK92 cells at 1 uM treated 1 hr after GrA covalent inhibitor methyl 4-[(3S)-3-[[2-[(2S)-2-[(1-diphenoxyphosphoryl-4-guanidinobutyl)carbamoyl]-2,3,3a,4,5,6,7,7a-octahydroindol-1-yl]-2-oxoethyl]carbamoyl]-3,4-dihydro-1H-isoquinolin-2-yl]-4-oxobutanoate dosing and measured 30 mins to 2 hrs post dose by SDS-PAGE analysis; format: cell-based
[4] = target: T1, Granzyme A (Homo sapiens); assay: Inhibition of Granzyme A (unknown origin) expressed in Pichia pastoris using SK15 substrate by spectrofluorometry relative to control; outline: as §1
[5] = target: Granzyme B (Homo sapiens) (UniProt P10144); assay: Inhibition of Granzyme B (unknown origin) expressed in Pichia pastoris using GrBref substrate by spectrofluorometry relative to control; outline: as §1
[6] = target: T3, Myeloblastin (Homo sapiens) (UniProt P24158); assay: Inhibition of PR3 (unknown origin) expressed in Pichia pastoris using Ac-Glu(O-Bzl)-Lys(Ac)-Hyp(Bzl)-Nva-ACC substrate by spectrofluorometry relative to control; outline: as §1
T3 sequence (whole entry): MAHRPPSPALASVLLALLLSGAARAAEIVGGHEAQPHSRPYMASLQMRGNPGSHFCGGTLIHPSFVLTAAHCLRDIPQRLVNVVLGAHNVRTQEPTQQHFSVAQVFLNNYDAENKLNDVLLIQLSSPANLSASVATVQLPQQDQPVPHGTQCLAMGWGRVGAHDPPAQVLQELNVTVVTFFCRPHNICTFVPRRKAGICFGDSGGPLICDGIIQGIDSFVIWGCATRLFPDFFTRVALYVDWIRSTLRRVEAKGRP

[7] = target: T1, Granzyme A (Homo sapiens); assay: Binding affinity to Granzyme A zymogen form (unknown origin) expressed in Pichia pastoris at 500 nM in presence of 1 uM compound 3 by Western blot analysis
Outline: (§2)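 Active GrA or proenzyme diluted to 250 nM final in pH 7.5 assay buffer, with or without 1 h preincubation with 1 μM diphenyl phosphonate inhibitor at 37 °C. Probe added at 500 nM final for another 1 h, then SDS/DTT, SDS-PAGE and transfer. Probe read at 658 nm, anti-GrA rabbit monoclonal with Alexa 488 secondary.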

[8] = target: T4, Neutrophil elastase (Homo sapiens) (UniProt P08246); assay: Inhibition of human neutrophil elastase expressed in Pichia pastoris using Ac-Arg(NO)2-Glu(Bzl)-Oic-Abu-ACC substrate by spectrofluorometry relative to control; outline: as §1
T4 sequence (whole entry): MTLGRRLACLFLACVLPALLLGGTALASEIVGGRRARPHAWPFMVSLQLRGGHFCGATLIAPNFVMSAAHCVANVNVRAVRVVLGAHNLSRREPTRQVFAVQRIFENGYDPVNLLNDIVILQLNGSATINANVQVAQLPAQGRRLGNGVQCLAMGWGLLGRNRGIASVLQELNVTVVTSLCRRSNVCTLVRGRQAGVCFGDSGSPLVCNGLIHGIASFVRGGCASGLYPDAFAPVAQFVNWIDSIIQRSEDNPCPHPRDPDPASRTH

[9] = target: T1, Granzyme A (Homo sapiens); assay: Inhibition of Granzyme A (unknown origin) expressed in Pichia pastoris assessed as second- order inhibition rate constant (Kobs/I ratio) pre-incubated with SK15 substrate for 15 mins before enzyme addition by spectrofluorometry
Outline: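 Recombinant GrA at 350 nM, pre-warmed at 37 °C, added to SK15 substrate that had been preincubated 15 min at 37 °C with varied inhibitor or probe (inhibitor range 714–333 nM, SK15 10 μM). Tris/NaCl/CaCl2/Tween-20 buffer, pH 7.5. AMC-type fluorescence at 355/460 nm under pseudo-first-order conditions to give kobs/I. Mean of at least three experiments with standard deviation.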

[10] = target: T5, Granzyme M (Homo sapiens) (UniProt P51124); assay: Inhibition of Granzyme M (unknown origin) expressed in Pichia pastoris using Ac-Lys-Val-Pro-Leu-ACC substrate by spectrofluorometry relative to control; outline: as §1
T5 sequence (whole entry): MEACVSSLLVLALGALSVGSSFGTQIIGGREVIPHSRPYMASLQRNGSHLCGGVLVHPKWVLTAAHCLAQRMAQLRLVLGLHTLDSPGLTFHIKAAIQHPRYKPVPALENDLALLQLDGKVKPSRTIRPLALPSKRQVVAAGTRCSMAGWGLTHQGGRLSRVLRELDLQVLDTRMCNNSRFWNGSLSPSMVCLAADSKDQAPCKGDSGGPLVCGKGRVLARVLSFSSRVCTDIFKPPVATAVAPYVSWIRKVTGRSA

[11] = target: T1, Granzyme A (Homo sapiens); assay: Binding affinity to Granzyme A active form (unknown origin) expressed in Pichia pastoris by Western blot analysis; outline: as §2
[12] = target: T1, Granzyme A (Homo sapiens); assay: Binding affinity to Granzyme A in human NK92 cells at 250 nM to 2 uM incubated for 1 hr by SDS-PAGE based in-gel detection assay; format: cell-based
[13] = target: T1, Granzyme A (Homo sapiens); assay: Binding affinity to Granzyme A zymogen form (unknown origin) expressed in Pichia pastoris by Western blot analysis; outline: as §2
[14] = target: T1, Granzyme A (Homo sapiens); assay: Binding affinity to Granzyme A (unknown origin) expressed in Pichia pastoris assessed as minimum concentration needed for GrA labeling at enzyme to probe ratio was 1:1 incubated for 5 to 30 mins by SDS-PAGE based in-gel detection method
Outline: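 Recombinant GrA (Pichia pastoris), 250 nM, with probe at 10–500 nM for 30 min at 37 °C in pH 7.5 Tris/NaCl/CaCl2/Tween-20 buffer. SDS/DTT reduction, 4–12% Bis-Tris SDS-PAGE, transfer, and probe fluorescence at 658 nm, used to estimate the lowest labeling concentration.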

[15] = target: T1, Granzyme A (Homo sapiens); assay: Binding affinity to Granzyme A in human NK92 cells at 1 uM measured 30 mins to 2 hrs post dose by SDS-PAGE analysis; format: cell-based
[16] = target: T1, Granzyme A (Homo sapiens); assay: Binding affinity to Granzyme A active form (unknown origin) expressed in Pichia pastoris at 500 nM in presence of 1 uM methyl 4-[(3S)-3-[[2-[(2S)-2-[(1-diphenoxyphosphoryl-4-guanidinobutyl)carbamoyl]-2,3,3a,4,5,6,7,7a-octahydroindol-1-yl]-2-oxoethyl]carbamoyl]-3,4-dihydro-1H-isoquinolin-2-yl]-4-oxobutanoate by Western blot analysis; outline: as §2
[17] = target: T1, Granzyme A (Homo sapiens); assay: Binding affinity to Granzyme A (unknown origin) expressed in Pichia pastoris assessed as appearance of fluorescent 35 kDa species at enzyme to probe ratio was 1:1 incubated for 5 mins by SDS-PAGE based in-gel detection method
Outline: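 Recombinant GrA (Pichia pastoris) at 250 nM with 250 nM Cy5 probe (1:1) in Tris/NaCl/CaCl2/Tween-20 buffer pH 7.5, 37 °C, for 0–120 min. Reduced in SDS/DTT at 95 °C, run on 4–12% Bis-Tris SDS-PAGE, transferred to nitrocellulose, fluorescence read at 658 nm.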

[18] = target: T2, Granzyme K (Homo sapiens); assay: Substrate activity at Granzyme K (unknown origin) expressed in Pichia pastoris assessed as compound hydrolysis at 200 uM incubated for 30 mins by fluorescence based assay relative to control; set-up: scale not given: the % may be the effect or the level left
[19] = target: Granzyme B (Homo sapiens) (UniProt P10144); assay: Substrate activity at Granzyme B (unknown origin) expressed in Pichia pastoris assessed as compound hydrolysis at 200 uM incubated for 30 mins by fluorescence based assay relative to control

Sequence of Granzyme B (Homo sapiens) (P10144 whole entry): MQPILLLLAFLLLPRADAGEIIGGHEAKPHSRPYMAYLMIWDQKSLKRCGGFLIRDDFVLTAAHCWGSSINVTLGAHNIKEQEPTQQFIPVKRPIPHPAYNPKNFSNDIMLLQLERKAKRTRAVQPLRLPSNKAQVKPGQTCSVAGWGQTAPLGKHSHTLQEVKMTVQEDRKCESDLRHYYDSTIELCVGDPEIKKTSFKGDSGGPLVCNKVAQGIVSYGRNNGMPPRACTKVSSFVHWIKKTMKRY

Activity [1]: Active
SMILES: CC(=O)N[C@@H](CC[S+](C)[O-])C(=O)NCC(=O)N[C@@H](Cc1ccc(F)cc1)C(=O)N[C@@H](CCCNC(=N)N)C(=O)Nc1ccc2c(CC(N)=O)cc(=O)oc2c1 (stereo partly drawn) (Ac-[Met(O)]G[Phe(4-F)]R-{ACC})

Activity [1]: Active
SMILES: CC[C@H](C)[C@H](NC(C)=O)C(=O)NCC(=O)N1C2CCCCC2C[C@H]1C(=O)N[C@@H](Cc1ccc(NC(=N)N)cc1)C(=O)Nc1ccc2c(CC(N)=O)cc(=O)oc2c1 (stereo partly drawn) (Ac-IG[Oic(3aξ,7aξ)][Phe(4-guanidino)]-{ACC})

Activity [18]: 20%
Activity [19]: inactive
SMILES: CC(=O)N1Cc2ccccc2C[C@H]1C(=O)NCC(=O)N1C2CCCCC2C[C@H]1C(=O)N[C@@H](CCCNC(=N)N)C(=O)Nc1ccc2c(CC(N)=O)cc(=O)oc2c1 (stereo partly drawn) (Ac-[Tic]G[Oic(3aξ,7aξ)]R-{ACC})

Further lines, the compound ahead of its results:

SMILES: CN1\C(=C/C=C/C=C/C2N(CCCCCC(=O)NCCCCCC(=O)N3Cc4ccccc4C[C@H]3C(=O)NCC(=O)N3C4CCCCC4C[C@H]3C(=O)NC(CCCNC(=N)N)P(=O)(Oc3ccccc3)Oc3ccccc3)c3ccccc3C2(C)C)C(C)(C)c2ccccc21 (stereo partly drawn)
inhibition [2]: 3%
Activity [3]: inactive
inhibition [4]: inactive
inhibition [5]: inactive
inhibition [6]: inactive
Activity [7]: inactive
inhibition [8]: inactive
Ratio [9]: 3520 s⁻¹ M⁻¹
inhibition [10]: inactive
Activity [11]: Active
Activity [12]: Active
Activity [13]: inactive
MEC [14]: 50 nM
Activity [15]: Active
Activity [16]: inactive
Activity [17]: Active

SMILES: CC(=O)N1Cc2ccccc2C[C@H]1C(=O)N[C@@H](CCc1nc2ccccc2s1)C(=O)N1C2CCCCC2C[C@H]1C(=O)N[C@@H](Cc1ccc(NC(=N)N)cc1)C(=O)Nc1ccc2c(CC(N)=O)cc(=O)oc2c1 (stereo partly drawn)
Activity [1]: Active

SMILES: CC(=O)N[C@@H](CC[S+](C)[O-])C(=O)NCC(=O)N1CC(OCc2ccccc2)C[C@H]1C(=O)N[C@@H](Cc1ccc(NC(=N)N)cc1)C(=O)Nc1ccc2c(CC(N)=O)cc(=O)oc2c1 (stereo partly drawn)
Activity [1]: Active

SMILES: CC(=O)N[C@@H](CC[S+](C)[O-])C(=O)NCC(=O)N[C@@H](Cc1ccc(OCc2c(Cl)cccc2Cl)cc1)C(=O)N[C@@H](Cc1ccc(NC(=N)N)cc1)C(=O)Nc1ccc2c(CC(N)=O)cc(=O)oc2c1 (stereo partly drawn) (Ac-[Met(O)]GY(X1)[Phe(4-guanidino)]-{ACC})
Activity [1]: Active
